From PubChem
A selection: hits, their analogues and other compounds. The true share with any hit is near 1.5%.
CCR6 antag: CCR6 (human) receptor antagonism; P51684; CHO-K1 CCR6 PathHunter beta-arrestin, luminescence, CCL20-stimulated; inhibition, % at 20 µM; 340,000 tested, 0.49% active; AID 493098;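 active = compounds whose inhibition of the agonist-driven luminescence signal at 20 µM reaches about 50%, limit read from the data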;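 also: cells stimulated with CCL20 at 14 nM final; plate controls were DMSO with CCL20 for no effect and DMSO without agonist for full effect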
CXCR6 inh: blocks human CXCR6 beta-arrestin recruitment; CHO-K1 PathHunter CXCR6 beta-arrestin, luminescence; inhibition, % at 20 µM; 360,000 tested, 0.36% active; in the data active = inhibition above about 34%, passing the limit was not always enough;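 also: antagonist mode with CXCL16 agonist at 10 nM final; 0% = 10 nM CXCL16 with DMSO and 100% = unstimulated wells without agonist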
APJ agonist: APJ receptor agonism; P35414; CHO-K1 APJ PathHunter beta-arrestin, luminescence; 0% DMSO wells, 100% apelin; activation, % at 20 µM; 330,000 tested, 0.11% active;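 active = activation more than six SD over the plate average, tested at 20 µM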;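 also: 0% = DMSO alone and 100% = apelin-13 at 10 nM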
Target sequence (P35414 whole entry, looked up): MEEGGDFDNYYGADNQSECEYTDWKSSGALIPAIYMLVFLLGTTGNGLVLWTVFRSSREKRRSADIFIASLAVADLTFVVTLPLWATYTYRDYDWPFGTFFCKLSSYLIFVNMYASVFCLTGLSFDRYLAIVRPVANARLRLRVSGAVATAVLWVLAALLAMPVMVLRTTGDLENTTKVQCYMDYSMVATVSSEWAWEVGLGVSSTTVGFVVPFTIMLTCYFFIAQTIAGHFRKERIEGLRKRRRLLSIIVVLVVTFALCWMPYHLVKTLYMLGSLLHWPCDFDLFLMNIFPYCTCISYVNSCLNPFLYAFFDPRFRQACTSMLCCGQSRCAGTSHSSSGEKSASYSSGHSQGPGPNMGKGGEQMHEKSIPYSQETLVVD
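Test system – PathHunter CHO-K1 APJ (AGTRL-1) beta-arrestin reporter cells · Input – 1000 cells/well · Compound – single test compound dose, 20 µM final, 1% DMSO · Times – compound stimulation 90 min at 25 °C, detection 60 min · Technique – beta-gal luminescence · Read-out basis – APJ–arrestin association signal · Control set – negative DMSO alone, positive Apelin-13 at 10 nM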
EBI2 block: blocks human EBI2 receptor beta-arrestin signaling; P32249; EBI2 beta-arrestin recruitment, luminescence, 7a,25-OHC stimulated; inhibition, % at 5 µM; 360,000 tested, 0.81% active; in the data active = inhibition above about 38%;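 also: enzyme fragment complementation signal reports receptor beta-arrestin coupling in cells; 0% = agonist plus DMSO wells and 100% = wells without agonist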
APJ antag: APJ receptor antagonism | AID 2521 | P35414 | 330,000 tested, 0.32% active | inhibition, % at 20 µM | CHO-K1 APJ beta-arrestin complementation, luminescence;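 active = inhibition above about 40% at 20 µM, limit read from the data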;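 also: cells challenged with 10 nM apelin-13 agonist together with compound; plate controls were apelin-13 plus DMSO wells for no effect and DMSO wells lacking apelin-13 for full effect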
CXCR6 antag conf: confirmation of human CXCR6 receptor antagonists; shares compounds with CXCR6 inh; CHO-K1 CXCR6 PathHunter beta-arrestin, luminescence; inhibition, % at 20 µM; 700 tested, 65% active;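 active = mean inhibition over four retests above 40%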;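 also: receptor stimulated with 10 nM CXCL16 agonist; beta-galactosidase fragment complementation upon beta-arrestin recruitment to receptor; plate controls were CXCL16 plus DMSO for no effect and DMSO without CXCL16 for full effect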
Starred values were filed as active, the others as inactive; / = no result shown.

SMILES | CCR6 antag | CXCR6 inh | APJ agonist | EBI2 block | APJ antag | CXCR6 antag conf
O=[N+]([O-])c1ccccc1SN(Cc1ccccc1)c1ccccn1 | 26 | 15 | -4 | 4 | 13 | /
O=C(NNC(=O)c1cc(-c2ccccc2)nn1-c1ccccc1)c1ccccc1 | / | 46* | -5 | 16 | -10 | 41*
Cc1c(C(=O)NCc2cccc(C(F)(F)F)c2)sc(=O)n1Cc1ccc(C(=O)N(C)C)cc1 | / | 2 | / | -1 | / | /
COc1ccc(C2c3ccc(O)cc3Oc3ncn4nc(-c5ccccn5)nc4c32)cc1OC (configuration not stated) | 9 | 1 | -7 | 38 | -16 | /
CC(Sc1nnc(N)s1)C(=O)c1c(N)n(C)c(=O)n(C)c1=O (configuration not stated) | -1 | -6 | -3 | -9 | 17 | /
CC[C@]12c3[nH]c4cc(-c5ccco5)ccc4c3CCN1C(=O)[C@@H](CC(=O)NCCN1CCOCC1)C[C@@H]2C(=O)N1CCN(C(=O)C2CC2)CC1 | 15 | -10 | / | 4 | / | /
Cc1ccccc1OCC(=O)NCC(c1cccs1)N1CCOCC1 (configuration not stated) | -4 | -6 | -1 | -2 | -3 | /
CCN(CCCNC(=O)CCn1c(=S)[nH]c2cc3c(cc2c1=O)OCO3)c1cccc(C)c1 | 27 | 10 | -3 | 8 | 20 | /
Cc1cccc(NC(=S)N/N=C/c2ccc([N+](=O)[O-])s2)c1 | / | 56* | -5 | 32 | 18 | 53*
COC(=O)C1=C[C@@H](C(=O)OC)[C@@H]2C3=C(C(=O)C2(C)C)[C@H](C)n2c(=O)n(-c4ccccc4)c(=O)n2[C@@H]3C1 | 4 | -9 | -5 | -5 | 3 | /
Cc1ccc(-c2nc3cc(N)ccc3o2)cc1 | -5 | -10 | -4 | -11 | -1 | /
c1ccc(-c2ccccc2-n2cnnn2)cc1 | 1 | 1 | 1 | -15 | -4 | /
O=C(COc1ccc(Br)cc1Cl)NC(=S)N1CCc2ccccc21 | 44 | 57* | -4 | 4 | 12 | 53*
O=C(Nc1nc(-c2ccccc2)c(-c2ccccc2)o1)c1ccc(F)cc1 | / | 41* | -4 | 5 | 16 | 27
COC(=O)CC/C(=N/Nc1ccc(Cl)c(Cl)c1)C(=O)OC | 12 | 3 | -3 | 26 | 6 | /
S=C(Nc1ccccc1)c1ccccn1 | / | 56* | -7 | 0 | 9 | 79*
Cc1nn(-c2nc3ccccc3[nH]2)c(N)c1-c1ccccc1 | / | 49* | -7 | 11 | 19 | 53*
O=C(NCc1cccnc1)/C(=C\c1ccc(-c2cccc(Cl)c2)o1)S(=O)(=O)c1ccccc1 | 38 | 33* | / | 42* | / | 41*
C#CCNc1cc(-c2ccccc2)nc2ncnn12 | -7 | 1 | -2 | -10 | 9 | /
Cc1ccc2cccc(OC(=O)/C=C\c3ccccc3)c2n1 | 27 | 43* | 0 | 3 | 18 | 39
COc1cccc(/C=C2/CCC(CN(C)C)C2=O)c1 (configuration not stated) | 92* | 71* | / | 23 | / | 54*
C=CCNc1nc(C(=O)OCC(=O)c2ccccc2)cs1 | 0 | 103* | -3 | -11 | 0 | 12
Cc1ccc(NC(=S)N/N=C/c2ccc([N+](=O)[O-])s2)cc1 | 72* | 52* | 1 | 50* | -21 | 72*
C=C1C(=O)OC2C1CCC(C)=C1C(=O)C3OC3(C)C12 (configuration not stated) | 48 | 47* | / | 52* | / | 59*
Cc1ccc(S(=O)(=O)CCC(=O)OCC(=O)c2ccc(F)cc2)cc1 | 7 | 1 | -5 | -4 | -46 | /
SMILES | CCR6 antag | CXCR6 inh | APJ agonist | EBI2 block | APJ antag | CXCR6 antag conf
FC(F)(F)c1cnc(NNC(=S)Nc2ccccc2)c(Cl)c1 | / | 73* | / | 28 | / | 74*
C=CCN(CC=C)C(=S)NC(=O)c1ccc(C)c(Br)c1 | 46 | 49* | -3 | 5 | 32 | 54*
CCc1cccc2c(C(=O)C(F)(F)F)cn(CC(=O)NCC3CCCO3)c12 (configuration not stated) | 13 | 46* | -5 | -10 | 6 | 2
CC[C@H](C)[C@H](NC(=O)c1ccccc1)C(=O)Nc1ccc(S(=O)(=O)Nc2cc(C)nc(C)n2)cc1 | 7 | 4 | -1 | -2 | 11 | /
CNC(=O)c1nnsc1S(=O)c1ccc(Cl)cc1 (configuration not stated) | 99* | 96* | -4 | 7 | 27 | 97*
COc1ccccc1N1CCN(S(=O)(=O)CCNC(=O)Cc2ccc(F)cc2)CC1 | -4 | -11 | 5 | 3 | 7 | /
CC(Oc1ccc(Br)cc1)C(=O)Nc1nc(-c2ccccn2)cs1 (configuration not stated) | 84* | 93* | -20 | 6 | 39 | 86*
O=C(O)c1ccccc1C(=O)Nc1ccccc1 | -5 | 0 | -2 | 8 | 5 | /
Cc1cccc(C)c1NC(=O)C(c1ccccc1)N(C)CCc1ccccc1 (configuration not stated) | / | 10 | / | 5 | / | /
O=C(Nc1ccccc1)C1CCCN1S(=O)(=O)c1ccc(Br)cc1 (configuration not stated) | 5 | 1 | 3 | -10 | 18 | /
Cc1cccc(C(=O)Nc2ccc(C(=O)/C=C/c3cccnc3)cc2)c1 | 34 | 36* | / | 33 | / | 44*
CCC(=O)OCCNc1cc(Sc2nccn2C)c2nonc2c1[N+](=O)[O-] | 112* | 102* | / | 53* | / | 104*
CC(C)[C@H](NC(=O)OC(C)(C)C)c1nnc(S(=O)(=O)Cc2c(F)cccc2Cl)o1 | 63* | 63* | 5 | 8 | 27 | 61*
CN1C(=O)OC(C)(CCc2ccccc2)C1(C)O (configuration not stated) | 4 | -1 | -2 | -1 | -13 | /
COc1ccc(CNC(=O)c2nc(S(=O)(=O)Cc3ccccc3)ncc2Cl)cc1 | 45 | 50* | 13 | 40 | 8 | 52*
CCc1nnc(NS(=O)(=O)c2ccc(Nc3ccc([N+](=O)[O-])c4nonc34)cc2)s1 | 73* | 48* | -9 | 9 | 65* | 42*
COc1cc(/C=C/C(=O)NC2CCCCC2)cc(OC)c1OC | 19 | 2 | -1 | 1 | 19 | /
O=C(COC(=O)c1cccc(S(=O)(=O)N2CCCC2)c1)NCc1ccccc1 | -1 | 1 | -2 | -8 | -4 | /
CCOc1ccc(CNc2ccc(N3CCN(Cc4ccccc4)CC3)cc2)cc1 | 15 | 102* | 8 | 5 | -21 | 11
Cc1ccc(C(O)C(=O)c2ccco2)cc1 (configuration not stated) | 5 | 3 | 7 | -8 | -53 | /
C=CCN(CC=C)C(=S)NC(=O)c1ccc(-c2ccccc2)cc1 | / | 53* | -6 | 2 | 20 | 73*
Cc1ccc(S(=O)(=O)N2CCN(C(=O)Cc3ccccc3)CC2)cc1C | 11 | -4 | -3 | 21 | -2 | /
Cc1cc2nc(N3C(=O)CNC3=S)sc2cc1C | / | 50* | -3 | -8 | 22 | 61*
Cc1cc(SCC(=O)N/N=C/c2ccc(O)c(O)c2O)c(C)cc1Br | 13 | -8 | 5 | -5 | -30 | /
O=C(CSc1nc(=O)n(CCCN2CCOCC2)c2c1CCC2)Nc1ccc([N+](=O)[O-])cc1 | 13 | -8 | -2 | -11 | 20 | /
